These results are taken from ChEMBL document CHEMBL3804828, “2,4,6-Triaminopyrimidine as a Novel Hinge Binder in a Series of PI3Kδ Selective Inhibitors” (J Med Chem, 2016).

A word on the IC50: it is the midpoint of a concentration-inhibition curve. By half-life is commonly meant the time needed for the level to fall by half in the phase considered. A high value points to slow loss. Usually clearance stands for the volume of plasma or blood freed of the substance per unit of time.

One data set deals with Hepatocyte. The data set can be described thus: Clearance in human hepatocytes at 1 uM by LC/MS/MS in presence of aldehyde oxidase inhibitor raloxifene. The class given is ADME, cell-based. The gist of the method:
(§1)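 Human hepatocytes, incubated with and without the aldehyde oxidase inhibitor raloxifene; predicted clearance calculated from turnover.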

Data set [1] addresses PI3-kinase p110-delta/p85-alpha (Homo sapiens, UniProt O00329). As to the kind of experiment: Inhibition human full length PI3Kdelta catalytic subunit/p85alpha assessed as formation of PIP3 after 30 mins by europium labeled GRP-based TR-FRET assay. The class given is protein-complex assay. On the technique in general: In TR-FRET formats the signal depends on donor and acceptor labels being close together.

Data set [2] is filed under the species Homo sapiens. As to the kind of experiment: Selectivity ratio of IC50 for human full length PI3Kalpha catalytic subunit/p85alpha to IC50 for human full length PI3Kdelta catalytic subunit/p85alpha. The gist of the method: (§2)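 Ratio calculated from the isoform-specific PI3K IC50 values, with enzyme assays run in quadruplicate.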
The species entered for data set [3] is Homo sapiens. The data set can be described thus: Selectivity ratio of IC50 for human full length PI3Kgamma to IC50 for human full length PI3Kdelta catalytic subunit/p85alpha. The gist of the method: as §2
Data set [4] deals with T1, Aldehyde oxidase (Homo sapiens, UniProt Q06278).
T1 sequence (Q06278 whole entry): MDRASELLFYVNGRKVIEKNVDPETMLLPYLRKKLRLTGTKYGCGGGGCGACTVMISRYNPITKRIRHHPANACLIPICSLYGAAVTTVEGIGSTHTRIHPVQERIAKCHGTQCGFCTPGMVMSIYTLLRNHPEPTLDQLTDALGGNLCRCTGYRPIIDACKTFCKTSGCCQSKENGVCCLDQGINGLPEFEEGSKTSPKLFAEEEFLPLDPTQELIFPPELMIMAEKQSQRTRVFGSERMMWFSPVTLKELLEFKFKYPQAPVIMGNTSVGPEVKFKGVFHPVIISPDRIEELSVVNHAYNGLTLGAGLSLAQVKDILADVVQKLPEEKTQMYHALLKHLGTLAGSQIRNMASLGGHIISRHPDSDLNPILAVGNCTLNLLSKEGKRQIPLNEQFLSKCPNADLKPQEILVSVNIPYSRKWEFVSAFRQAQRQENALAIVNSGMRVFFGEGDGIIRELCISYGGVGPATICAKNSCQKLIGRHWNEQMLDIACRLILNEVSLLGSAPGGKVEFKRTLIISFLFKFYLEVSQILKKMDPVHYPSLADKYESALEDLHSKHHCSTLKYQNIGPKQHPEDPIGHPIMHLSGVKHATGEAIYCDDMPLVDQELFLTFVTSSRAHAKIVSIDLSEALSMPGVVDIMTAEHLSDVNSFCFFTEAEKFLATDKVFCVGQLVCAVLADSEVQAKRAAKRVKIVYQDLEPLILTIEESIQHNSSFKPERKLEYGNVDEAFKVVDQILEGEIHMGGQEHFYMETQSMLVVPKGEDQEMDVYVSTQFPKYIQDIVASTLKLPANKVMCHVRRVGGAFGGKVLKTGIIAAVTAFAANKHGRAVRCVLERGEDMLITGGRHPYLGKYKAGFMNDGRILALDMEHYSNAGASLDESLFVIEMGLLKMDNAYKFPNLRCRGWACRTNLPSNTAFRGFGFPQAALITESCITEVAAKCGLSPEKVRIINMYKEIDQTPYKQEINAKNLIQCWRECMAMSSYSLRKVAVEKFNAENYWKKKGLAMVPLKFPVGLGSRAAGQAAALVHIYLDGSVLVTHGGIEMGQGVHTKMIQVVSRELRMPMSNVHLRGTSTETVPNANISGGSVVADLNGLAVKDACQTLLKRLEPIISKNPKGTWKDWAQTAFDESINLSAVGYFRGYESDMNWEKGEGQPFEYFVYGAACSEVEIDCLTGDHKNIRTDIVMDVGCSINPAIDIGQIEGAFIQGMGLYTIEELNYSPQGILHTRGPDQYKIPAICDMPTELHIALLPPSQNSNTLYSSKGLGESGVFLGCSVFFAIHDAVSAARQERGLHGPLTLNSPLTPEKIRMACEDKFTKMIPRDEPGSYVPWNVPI
The data set can be described thus: Drug metabolism in human hepatocytes assessed as aldehyde oxidase mediated M1 formation at 1 uM by LC/MS/MS analysis. The format is ADME, cell-based, Hepatocyte.

A short description of data set [5]: Clearance in human hepatocytes at 1 uM by LC/MS/MS analysis. The class given is ADME, cell-based, Hepatocyte. The gist of the method: as §1
The species entered for data set [6] is Homo sapiens. As to the kind of experiment: Selectivity ratio of IC50 for human recombinant PI3Kbeta to IC50 for human full length PI3Kdelta catalytic subunit/p85alpha. The gist of the method:
as §2

Data set [7] deals with T1, Aldehyde oxidase. The data set can be described thus: Drug level in human hepatocytes assessed as aldehyde oxidase-mediated compound formation treated with (S)-4-Amino-6-((1-(5-chloro-4-oxo-3-phenyl-3,4-dihydroquinazolin-2-yl)ethyl)amino)pyrimidine-5-carbonitrile at 1 uM by LC/MS/MS analysis. The class given is ADME, cell-based, Hepatocyte.
Data set [8] has as its system Liver microsome. The data set can be described thus: Clearance in human liver microsomes at 1 uM by LC/MS/MS analysis in presence of NADPH generating system. The class given is ADME. (In general: Liver microsomes are vesicles of endoplasmic reticulum, rich in cytochrome P450 enzymes.)
In data set [9] the target is T1, Aldehyde oxidase. The data set can be described thus: Drug metabolism in human hepatocytes assessed as aldehyde oxidase mediated (S)-4-Amino-6-((1-(5-chloro-4-oxo-3-phenyl 3,4-dihydroquinazolin-2-yl)ethyl)amino)-2-hydroxypyrimidine-5-carbonitrile formation at 1 uM by LC/MS/MS analysis. The class given is ADME, cell-based, Hepatocyte.
A short description of data set [10]: Half life in Sprague-Dawley rat at 0.44 mg/kg, iv by LC/MS/MS analysis. The class given is ADME, organism-based. To be noted: in vivo. The method, boiled down: (§3)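 Single intravenous dose of 0.44 mg/kg to Sprague-Dawley rats, formulated at 0.09 mg/mL in 5% ethanol, 75% PEG 400 and 20% citrate buffer (pH 3.0). Three animals per dosing route. Volume of distribution taken at steady state.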

Data set [11] relates to Liver microsome. The data set can be described thus: Clearance in rat liver microsomes at 1 uM by LC/MS/MS analysis in presence of NADPH generating system. The class given is ADME.
Data set [12] is described as follows: Volume of distribution at steady state in Sprague-Dawley rat at 0.44 mg/kg, iv by LC/MS/MS analysis. Conditions: in vivo, read-out: Vdss. The class given is ADME, organism-based. The gist of the method:
as §3

Data set [13] is described as follows: Clearance in Sprague-Dawley rat at 0.44 mg/kg, iv by LC/MS/MS analysis. The class given is ADME, organism-based. To be noted: in vivo. The gist of the method: as §3

PI3-kinase p110-delta/p85-alpha, sequence (P27986 whole entry): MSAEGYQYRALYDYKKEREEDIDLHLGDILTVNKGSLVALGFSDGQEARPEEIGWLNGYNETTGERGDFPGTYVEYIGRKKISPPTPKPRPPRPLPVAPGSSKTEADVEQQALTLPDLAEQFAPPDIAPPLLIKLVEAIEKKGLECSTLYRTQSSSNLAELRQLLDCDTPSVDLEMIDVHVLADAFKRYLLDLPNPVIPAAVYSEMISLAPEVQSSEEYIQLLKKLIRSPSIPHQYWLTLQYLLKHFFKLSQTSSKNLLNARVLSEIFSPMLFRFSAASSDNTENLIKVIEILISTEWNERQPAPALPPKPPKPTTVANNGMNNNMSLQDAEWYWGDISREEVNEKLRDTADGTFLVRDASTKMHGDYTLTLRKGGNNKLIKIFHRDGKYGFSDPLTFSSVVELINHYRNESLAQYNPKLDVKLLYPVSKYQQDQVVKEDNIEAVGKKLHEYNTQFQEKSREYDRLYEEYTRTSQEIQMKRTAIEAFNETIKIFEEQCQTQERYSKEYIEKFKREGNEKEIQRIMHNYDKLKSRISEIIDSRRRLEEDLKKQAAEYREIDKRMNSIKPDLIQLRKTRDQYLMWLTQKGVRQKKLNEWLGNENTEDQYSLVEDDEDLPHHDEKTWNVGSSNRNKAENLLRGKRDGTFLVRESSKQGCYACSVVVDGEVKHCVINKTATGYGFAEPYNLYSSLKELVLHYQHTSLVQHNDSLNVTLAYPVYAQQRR
PI3-kinase p110-delta/p85-alpha, sequence (O00329 whole entry): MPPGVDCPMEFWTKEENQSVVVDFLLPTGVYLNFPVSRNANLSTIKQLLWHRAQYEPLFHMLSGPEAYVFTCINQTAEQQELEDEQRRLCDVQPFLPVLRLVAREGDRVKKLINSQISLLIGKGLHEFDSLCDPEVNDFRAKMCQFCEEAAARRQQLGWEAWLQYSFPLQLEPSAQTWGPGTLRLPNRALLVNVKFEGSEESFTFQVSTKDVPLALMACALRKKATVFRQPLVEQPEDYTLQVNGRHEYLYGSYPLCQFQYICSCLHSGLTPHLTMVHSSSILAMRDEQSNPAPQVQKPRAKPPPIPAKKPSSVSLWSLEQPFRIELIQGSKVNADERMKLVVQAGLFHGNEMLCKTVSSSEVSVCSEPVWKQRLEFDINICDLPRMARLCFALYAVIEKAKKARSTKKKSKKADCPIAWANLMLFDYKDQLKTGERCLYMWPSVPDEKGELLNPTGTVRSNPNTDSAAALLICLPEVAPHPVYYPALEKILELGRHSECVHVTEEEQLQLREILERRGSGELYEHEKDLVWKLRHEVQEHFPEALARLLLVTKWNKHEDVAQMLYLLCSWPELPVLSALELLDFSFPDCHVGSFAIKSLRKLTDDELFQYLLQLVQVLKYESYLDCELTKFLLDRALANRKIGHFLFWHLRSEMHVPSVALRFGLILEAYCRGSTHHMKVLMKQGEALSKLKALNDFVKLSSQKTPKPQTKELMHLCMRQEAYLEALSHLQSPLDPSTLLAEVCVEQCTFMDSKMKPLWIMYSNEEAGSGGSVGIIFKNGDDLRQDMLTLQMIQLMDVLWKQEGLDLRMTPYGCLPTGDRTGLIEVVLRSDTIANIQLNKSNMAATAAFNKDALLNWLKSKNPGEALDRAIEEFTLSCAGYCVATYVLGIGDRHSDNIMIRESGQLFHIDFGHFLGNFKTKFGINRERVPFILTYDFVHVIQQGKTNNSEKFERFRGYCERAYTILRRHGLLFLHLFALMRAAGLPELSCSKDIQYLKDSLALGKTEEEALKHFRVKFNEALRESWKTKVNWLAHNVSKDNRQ

`C[C@H](Nc1ncnc(N)c1C#Cc1ccc(F)cn1)c1nc2cccc(Cl)c2c(=O)n1-c1ccccc1`: in the data set with Hepatocyte, the CLH was found to be 2.17 mL/min/kg. Also, the IC50 in data set [1] came out at 1.2 nM. In addition, the Ratio IC50 in the data set listed under Homo sapiens [2] was determined as 2600; in the data set filed under Homo sapiens [3], 470; in the data set filed under Homo sapiens [6], 330. In addition, the Drug metabolism entry on Aldehyde oxidase [4] was “metabolite_detected”. In data set [5], the CLhep predicted at 1 µM is 8.5 mL/min/kg.

Consider `Cc1c(N)ncnc1N[C@@H](C)c1nc2cccc(Cl)c2c(=O)n1-c1ccccc1`, for which the CLH in the data set on Hepatocyte was determined as 4.17 mL/min/kg. Also, in data set [1], the IC50 came out at 14 nM. Further, the Ratio IC50 turned out to be 700 in the data set filed under Homo sapiens [2], 700 in the data set listed under Homo sapiens [3] and 380 in the data set filed under Homo sapiens [6]. For the same compound, the CLhep predicted at 1 µM in [5] is 12.2 mL/min/kg.

With `C[C@H](Nc1nc(O)nc(N)c1C#N)c1nc2cccc(Cl)c2c(=O)n1-c1ccccc1`, the Drug metabolism entry on Aldehyde oxidase [7] is listed as “metabolite_detected”.

As for `C[C@H](Nc1ncnc(N)c1C#N)c1nc2cccc(Cl)c2c(=O)n1-c1ccccc1`, the results for the CLH in the data set on Hepatocyte, in the data set on Liver microsome [8] and with Liver microsome [11] were 1.5 mL/min/kg, 1.7 mL/min/kg and 3.3 mL/min/kg, respectively. For the same compound, in data set [1], the IC50 worked out at 0.4 nM. Moreover, the Ratio IC50 came out at 4600 in the data set listed under Homo sapiens [2]; 1200 in the data set listed under Homo sapiens [2] (tested as the 2H-labelled form); 680 in the data set filed under Homo sapiens [3]; 420 in the data set listed under Homo sapiens [3] (tested as the 2H-labelled form); 200 in the data set listed under Homo sapiens [6]; 70 in the data set filed under Homo sapiens [6] (tested as the 2H-labelled form). For the same compound, the Drug metabolism result at Aldehyde oxidase [9] was “metabolite_detected”. In [5], the CLhep predicted at 1 µM was 14.7 mL/min/kg. This compound also had a half-life in data set [10] of 2.6 h. Also, the Vd in [12] was 2.6 L/kg. Moreover, in [13], the clearance is 18.3 mL/min/kg.
